# Experimental data taken from ChEMBL document CHEMBL5154645, “Potent Anti-SARS-CoV-2 Activity by the Natural Product Gallinamide A and Analogues via Inhibition of Cathepsin L” (J Med Chem, 2022).
# Activity calls are given as the source filed them. The calls are words filed in the database; no cut-off is given here.
# Columns and labels:
# [1] = target: T1, Cathepsin B (Homo sapiens, UniProt P07858); assay: Inhibition of human recombinant Cathepsin B assessed remaining activity using Z-FR-AMC as substrate incubated for 30 mins by fluorometric assay
# In short: (§1)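 Recombinant human cathepsins: L, B, V and K at 1.11 nM, S at 4.44 nM. Each was preincubated 30 min at 25 °C with 3333 to 0.006 nM compound. Z-FR-AMC was added at 40 μM final. AMC release rate over 0–30 min was compared with DMSO (ex/em 360/460). IC50 from four technical replicates.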
# [2] = target: T2, Cathepsin L2 (Homo sapiens, UniProt O60911); assay: Inhibition of human recombinant Cathepsin V assessed remaining activity using Z-FR-AMC as substrate incubated for 30 mins by fluorometric assay; in short: as §1
# T2 sequence (O60911 whole entry): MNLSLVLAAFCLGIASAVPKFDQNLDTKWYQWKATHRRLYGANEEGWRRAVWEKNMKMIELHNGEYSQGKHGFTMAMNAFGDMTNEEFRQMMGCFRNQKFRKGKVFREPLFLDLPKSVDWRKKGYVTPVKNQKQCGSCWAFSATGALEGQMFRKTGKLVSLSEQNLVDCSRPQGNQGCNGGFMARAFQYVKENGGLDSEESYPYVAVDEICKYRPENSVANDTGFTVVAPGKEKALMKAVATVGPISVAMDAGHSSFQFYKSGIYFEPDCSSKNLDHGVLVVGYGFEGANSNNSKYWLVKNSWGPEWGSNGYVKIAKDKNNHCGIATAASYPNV
# [3] = target: Cathepsin S (Homo sapiens, UniProt P25774); assay: Inhibition of human recombinant Cathepsin S assessed remaining activity using Z-FR-AMC as substrate incubated for 30 mins by fluorometric assay; in short: as §1
# [4] = target: T3, Cathepsin K (Homo sapiens, UniProt P43235); assay: Inhibition of human recombinant Cathepsin K assessed remaining activity using Z-FR-AMC as substrate incubated for 30 mins by fluorometric assay; in short: as §1
# T3 sequence (P43235 whole entry): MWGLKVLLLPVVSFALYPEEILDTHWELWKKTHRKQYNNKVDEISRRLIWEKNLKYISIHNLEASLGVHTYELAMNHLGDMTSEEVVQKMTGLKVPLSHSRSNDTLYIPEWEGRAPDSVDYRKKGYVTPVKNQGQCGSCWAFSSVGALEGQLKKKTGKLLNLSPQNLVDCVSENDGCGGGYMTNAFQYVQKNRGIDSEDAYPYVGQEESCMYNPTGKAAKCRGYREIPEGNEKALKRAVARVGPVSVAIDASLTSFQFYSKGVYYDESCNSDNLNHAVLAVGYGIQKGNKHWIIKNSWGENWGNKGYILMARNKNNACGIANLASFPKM
# [5] = system: SARS-CoV-2; assay: Antiviral activity against SARS-CoV-2 infected in African green monkey Vero E6 cells assessed as inhibition of viral infection pre incubated for 30 minutes followed by viral infection and measured after 72 hrs by Nucblue dye based fluorometric analysis; type: functional, organism-based; conditions: Severe acute respiratory syndrome coronavirus 2, Vero C1008
# [6] = target: T4, Procathepsin L (Homo sapiens, UniProt P07711); assay: Inhibition of human recombinant Cathepsin L assessed as Kinact using Z-FR-AMC as substrate inubated for 30 mins by fluorometric assay
# In short: (§2)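 Human CatL, human CatB or mouse CatL at 1 nM, at 25 °C in pH 5.5 Na acetate/DTT/EDTA/NaCl buffer. Reactions held 40 μM Z-FR-AMC and 555.56 to 0.01 nM compound, in quadruplicate. Product formation was measured at 6 min intervals for 1 h and normalized to DMSO wells. kobs came from inactivation curves. kinact and KIapp were obtained by nonlinear regression of kobs = kinact[I]/(KIapp + [I]); their ratio was then calculated.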
# Target sequence in this assay (P07711 114-333 limits assumed): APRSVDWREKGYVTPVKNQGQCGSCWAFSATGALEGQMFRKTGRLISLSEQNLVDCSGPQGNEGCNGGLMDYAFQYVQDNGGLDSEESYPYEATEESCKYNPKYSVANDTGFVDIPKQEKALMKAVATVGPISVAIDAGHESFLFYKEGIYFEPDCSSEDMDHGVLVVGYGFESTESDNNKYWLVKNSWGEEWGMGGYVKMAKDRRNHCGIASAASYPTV
# [7] = target: T1, Cathepsin B; assay: Inhibition of human recombinant Cathepsin B assessed as Kinact using Z-FR-AMC as substrate inubated for 30 mins by fluorometric assay
# [8] = target: T5, Procathepsin L (Mus musculus) (UniProt P06797); assay: Inhibition of mouse Cathepsin L assessed as Kinact using Z-FR-AMC as substrate inubated for 30 mins by fluorometric assay; in short: as §2
# T5 sequence (whole entry): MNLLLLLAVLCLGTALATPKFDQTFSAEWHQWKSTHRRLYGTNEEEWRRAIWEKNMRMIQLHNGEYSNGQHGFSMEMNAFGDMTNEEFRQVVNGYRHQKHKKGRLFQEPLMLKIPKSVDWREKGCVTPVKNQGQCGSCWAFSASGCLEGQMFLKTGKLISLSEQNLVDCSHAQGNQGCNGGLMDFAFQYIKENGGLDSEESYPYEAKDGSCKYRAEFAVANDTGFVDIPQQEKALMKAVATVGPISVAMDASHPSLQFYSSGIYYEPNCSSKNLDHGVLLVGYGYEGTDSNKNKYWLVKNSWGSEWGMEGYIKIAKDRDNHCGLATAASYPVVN
# [9] = target: T4, Procathepsin L; assay: Inhibition of human recombinant Cathepsin L assessed as Apparent inhibition constant using Z-FR-AMC as substrate […] by fluorometric assay; conditions: read-out: Ki(app)
# Target sequence in this assay (P07711 whole entry): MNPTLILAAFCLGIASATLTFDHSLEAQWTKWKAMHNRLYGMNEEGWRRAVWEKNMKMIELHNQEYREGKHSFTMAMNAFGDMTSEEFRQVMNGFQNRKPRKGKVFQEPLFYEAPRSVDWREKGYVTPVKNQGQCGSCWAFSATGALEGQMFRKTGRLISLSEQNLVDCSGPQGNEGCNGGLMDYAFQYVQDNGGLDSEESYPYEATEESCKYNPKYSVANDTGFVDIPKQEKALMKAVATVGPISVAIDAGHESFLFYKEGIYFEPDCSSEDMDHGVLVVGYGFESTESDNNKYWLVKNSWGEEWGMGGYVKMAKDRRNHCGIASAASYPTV
# [10] = target: T1, Cathepsin B; assay: Inhibition of human recombinant Cathepsin B assessed as Apparent inhibition constant using Z-FR-AMC as substrate inubated for 30 mins by fluorometric assay; conditions: read-out: Ki(app); in short: as §2
# [11] = target: T6, Procathepsin L (Mus musculus, UniProt P06797); assay: Inhibition of mouse Cathepsin L assessed as Apparent inhibition constant using Z-FR-AMC as substrate inubated for 30 mins by fluorometric assay; conditions: read-out: Ki(app); in short: as §2
# T6 sequence (P06797 whole entry): T5 sequence (whole entry)
# [12] = target: T5, Procathepsin L (Mus musculus); assay: Inhibition of mouse Cathepsin L assessed as ratio of Kinact/Kiapp using Z-FR-AMC as substrate inubated for 30 mins by fluorometric assay; in short: as §2
# [13] = system: Vero C1008; assay: Cytotoxicity against cells African green monkey Vero E6 cells incubated for 24 to 72 hrs by alamar blue assay; type: toxicity, cell-based; conditions: chlorocebus sabaeus, time 24-72 hrs
# In short: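 VeroE6 cells in DMEM with 10% FCS were seeded at 5 × 10^4 per well. After adherence, cells were given varying compound concentrations for 24 or 72 h at 37 °C, 5% CO2. Alamar Blue HS was added for a further 2–4 h. Viability was read as fluorescence at ex/em 560/590 nm.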
# [14] = system: SARS-CoV-2; assay: Anti viral activity against SARS-CoV-2 infected in African green monkey veroE6 assessed as reduction in viral load; type: functional, Severe acute respiratory syndrome coronavirus 2, Vero E6
# [15] = target: T1, Cathepsin B; assay: Inhibition of recombinant human Cathepsin B in African green monkey Vero E6 using Z-Phe-Arg-AMC as substrate for 30 mins by fluorometric assay; type: cell-based
# In short: (§3)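 VeroE6 or A549 cells were lysed by sonication in 50 mM MES pH 6.0 with AEBSF, pepstatin A, EDTA and DTT; protein was quantified by BCA. An equal volume of 50 μM Z-Phe-Arg-AMC was then added. Activity was normalized to 0.2% DMSO wells.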
# [16] = target: T1, Cathepsin B; assay: Inhibition of recombinant human Cathepsin B expressed in huamn A549 using Z-Phe-Arg-AMC as substrate incubated for 30 mins by fluorometric assay; in short: as §3
# [17] = system: SARS-CoV-2; assay: Antiviral activity against SARS-CoV-2 infected in human HEK293 cells expressing TMPRSS2 as inhibition of viral entry; type: functional, organism-based; conditions: Severe acute respiratory syndrome coronavirus 2
# [18] = system: SARS-CoV-2; assay: Antiviral activity against SARS-CoV-2 infected in African green monkey Vero E6 cells assessed as inhibition of viral entry at 0.5 uM pretreated for 30 mins with cells followed by viral infection and measured after 24 hrs post infection by Alexa Fluor 488 and Hoechst dye based fluorescence microscopy; type: functional, organism-based; conditions: Severe acute respiratory syndrome coronavirus 2
# [19] = target: T4, Procathepsin L; assay: Binding affinity to Cathepsin L in African green monkey VeroE6 cell lysates assessed as covalent adducts by quantitative mass spectrometry; type: subcellular; conditions: Vero E6
# In short: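 VeroE6 cells at 80–90% confluence were treated with 10 μM compound for 1 h in triplicate, washed with DPBS, and lysed in 4% sodium deoxycholate buffer. Lysates were digested to peptides and analysed by nanoflow LC-MS/MS. Covalent CatL adducts were identified by targeted MS/MS at 1% FDR.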
# Target sequence in this assay (P07711 114-333 limits assumed): as the sequence (P07711 114-333 limits assumed) above
# [20] = system: SARS-CoV-2; assay: Antiviral activity against SARS-CoV-2 infected in human MRC5 cells expressing ACE2/TMPRSS2 assessed as inhibition of viral entry at 32 uM; type: functional, organism-based; conditions: Severe acute respiratory syndrome coronavirus 2
# [21] = target: T4, Procathepsin L; assay: Inhibition of recombinant human Cathepsin L in African green monkey Vero E6 at 20 uM using Z-Phe-Arg-AMC as substrate for 30 mins by fluorometric assay; type: cell-based; in short: as §3
# Target sequence in this assay (P07711 114-333 limits assumed): as above
# [22] = system: SARS-CoV-2; assay: Antiviral activity against SARS-CoV-2 infected in Vero E6 cells assessed as inhibition of viral entry at 0.5 uM and measured after 24 hrs post infection by Alexa Fluor 488 and Hoechst dye based fluorescence microscopy; type: functional, organism-based; conditions: Severe acute respiratory syndrome coronavirus 2
# [23] = system: SARS-CoV-2; assay: Synergistic antiviral activity against SARS-CoV-2 infected in human HEK293 cells expressing TMPRSS2 as inhibition of viral entry in presence of Na-famostat mesylate; type: functional, organism-based; conditions: Severe acute respiratory syndrome coronavirus 2
# [24] = target: T4, Procathepsin L; assay: Inhibition of human recombinant Cathepsin L assessed as ratio of Kinact/Kiapp using Z-FR-AMC as substrate inubated for 30 mins by fluorometric assay
# Target sequence in this assay (P07711 114-333 limits assumed): as above
# [25] = target: T1, Cathepsin B; assay: Inhibition of human recombinant Cathepsin B assessed as ratio of Kinact/Kiapp using Z-FR-AMC as substrate inubated for 30 mins by fluorometric assay; in short: as §2
# [26] = target: T4, Procathepsin L; assay: Inhibition of human recombinant Cathepsin L assessed enzyme activity using Z-FR-AMC as substrate at 416 nM incubated for 30 mins by fluorometric assay
# In short: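 Recombinant human CatL at 50 pM was incubated with 416 nM compound for […] at 25 °C in 50 mM Na acetate pH 5.5, 5 mM DTT, 0.01% BSA, 1 mM EDTA. An equal volume of 5 μM Z-FR-AMC was then added. Fluorescence was read at 360/460 nm in triplicate wells and normalized to DMSO vehicle wells.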
# Target sequence in this assay (P07711 114-333 limits assumed): as above
# Chain of Cathepsin S (P25774 whole entry): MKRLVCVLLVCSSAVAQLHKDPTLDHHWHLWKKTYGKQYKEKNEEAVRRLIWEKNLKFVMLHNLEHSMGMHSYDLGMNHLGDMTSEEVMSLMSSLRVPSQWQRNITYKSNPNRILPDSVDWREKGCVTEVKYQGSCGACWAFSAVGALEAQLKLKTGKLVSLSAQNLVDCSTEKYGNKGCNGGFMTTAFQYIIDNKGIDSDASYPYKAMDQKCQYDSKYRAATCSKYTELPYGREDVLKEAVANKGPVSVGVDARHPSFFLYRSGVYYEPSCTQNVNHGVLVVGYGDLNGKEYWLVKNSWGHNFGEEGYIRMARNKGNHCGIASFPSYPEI
Compound,IC50 [1] [nM],IC50 [2] [nM],IC50 [3] [nM],IC50 [4] [nM],EC50 [5] [nM],Kinact [6],Kinact [7],Kinact [8],Ki [9] [nM],Ki [10] [nM],Ki [11] [nM],Ratio [12],CC50 [13] [nM],Activity [20],Ratio [24],Ratio [25],other results
CC[C@H](C)[C@@H](C(=O)O[C@@H](CC(C)C)C(=O)N[C@@H](CC(C)C)C(=O)N[C@@H](C)/C=C/C(=O)N1C(=O)C=C(OC)[C@@H]1C)N(C)C [GALLINAMIDE A],7.34,697,0.367,79.6,28,4.75 10^-3/s,6.27 10^-4/s,5.69 10^-3/s,7.95,117,5.29,1.07 10^6/s/M,> 100000,Active,,,IC90 [14]: 88 nM; inhibition [15]: Active; inhibition [16]: Active; Activity [17]: Active; Activity [18]: Active; Activity [19]: Active; inhibition [21]: Active; Activity [22]: Active; Activity [23]: Active
COC1=CC(=O)N(C(=O)/C=C/[C@H](C)NC(=O)[C@H](CC(C)C)NC(=O)[C@H](CC2CCCCC2)NC(=O)C2CCN(C)CC2)[C@H]1Cc1c[nH]c2ccccc12,0.278,20.6,0.304,0.623,6070,3.47 10^-3/s,2.09 10^-2/s,8.56 10^-3/s,18,861,29.3,2.92 10^5/s/M,> 100000,,1.93 10^5/s/M,2.43 10^4/s/M,
COC1=CC(=O)N(C(=O)/C=C/[C@H](C)NC(=O)[C@H](CCc2ccccc2)NC(=O)[C@H](CC2CCCCC2)NC(=O)[C@H](C(C)C)N(C)C)[C@H]1Cc1c[nH]c2ccccc12,47.6,186,60.3,219,168,5.87 10^-3/s,3.35 10^-3/s,2.24 10^-3/s,,347,16.5,1.36 10^5/s/M,> 100000,Active,1.89 10^5/s/M,9.65 10^3/s/M,
COC1=CC(=O)N(C(=O)/C=C/[C@H](C)NC(=O)[C@H](CC(C)C)NC(=O)[C@H](Cc2ccccc2)NC(=O)[C@H](CC(C)C)N(C)C)[C@H]1Cc1c[nH]c2ccccc12,,,,,,,,,,,,,,,,,inhibition [26]: 90%
COC1=CC(=O)N(C(=O)/C=C/[C@H](CCc2ccccc2)NC(=O)[C@H](CC(C)C)NC(=O)[C@H](CC(C)C)NC(=O)[C@H](C(C)C)N(C)C)[C@H]1Cc1c[nH]c2ccccc12,0.149,419,0.224,1.5,920,9.85 10^-3/s,1.89 10^-3/s,9.6 10^-3/s,11.8,238,4.15,2.31 10^6/s/M,> 100000,,8.35 10^5/s/M,7.94 10^3/s/M,
COC1=CC(=O)N(C(=O)/C=C/[C@H](C)NC(=O)[C@H](CC(C)C)NC(=O)[C@H](CC(C)C)NC(=O)C2CCN(C)CC2)[C@H]1Cc1c[nH]c2ccccc12,0.416,63.2,0.0149,17.9,> 5000,8.34 10^-3/s,1.7 10^-2/s,3.19 10^-3/s,,854,3.95,8.06 10^5/s/M,> 100000,,2.9 10^5/s/M,1.99 10^4/s/M,
